Experimental data published in paper PMC8184462 (Annals of Translational Medicine, 2021).

Assays:
[1] = system: T790M-mutant NSCLC cell line H1975; details: ref [14],[15]; cited from earlier work
[2] = system: NSCLC; details: ref [15], cited from earlier work
[3] = format: in vivo, human
Method in brief: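 Urine and feces were collected until cumulative recovery exceeded 80% of dose and fell below 1% of dose per day on 2 consecutive days. Radioactivity was counted by liquid scintillation: urine directly, feces after homogenization with solvent and combustion with CO2 trapping. Each interval's excretion was expressed relative to the actual administered radioactivity (vial content minus residue), then summed cumulatively.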

[4] = system: T790M-mutant NSCLC cell line LU1868; details: ref [14],[15]; cited from earlier work
[5] = Plasma pharmacokinetics of unlabeled almonertinib and metabolite HAS-719; format: in vivo, human
Method in brief: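 Four healthy fasted male volunteers received one oral [14C]-labeled suspension of the test compound (110 mg/50 µCi) and ate lunch 4 h after dosing. Blood (7 mL) was drawn predose and at 1–504 h, centrifuged (3,000 rpm, 10 min) and stored at –20 °C. Parent and metabolite were quantified by validated LC-MS/MS. Noncompartmental parameters are reported as mean ± SD.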

[6] = system: NSCLC HCC827 cell line harboring EGFR-sensitive mutants; details: ref [14],[15]; cited from earlier work

SMILES: C=CC(=O)Nc1cc(Nc2nccc(-c3cn(C4CC4)c4ccccc34)n2)c(OC)cc1N(C)CCN(C)C [HS-10296, almonertinib]
- Growth inhibition [1]: potently inhibited the growth
- Tolerability ([2]; 26 patients, 55, 110, 220, 260 mg, single or multiple dose): well tolerated
- Dose linearity of metabolism ([2]; 55–260 mg): linear trend
- Antitumor activity ([2]; NSCLC patients, dose-escalation cohort): preliminary antitumor activity
- Main excretion route ([3]; 0–504 hours): mainly excreted via feces
- Cumulative excretion rate of drug TRA (urine + feces) ([3]; 0–504 hours after administration, % of dose): 90.19%±4.18%
- Cumulative excretion rate in feces ([3]; 0–504 hours, % of dose): 84.75%±3.35%
- Cumulative excretion rate in urine ([3]; 0–504 hours, % of dose): 5.44%±0.83%
- Growth inhibition [4]: potently inhibited the growth
- CL/F ([5]; LC-MS/MS, single oral 110 mg/50 µCi, mean±SD): 36.8 ± 10.8 L/h
- AUC(0-inf) ([5]; male, human, po, 110 mg): 3160 ng·h/mL
- AUC(0-t) ([5]; male, human, po, 110 mg): 2900 ng·h/mL
- Cmax ([5]; male, human, po, 110 mg): 119 ± 27.7 ng/mL
- Tmax ([5]; male, human, po, 110 mg): 5.25 ± 3.2 h
- Vd/F ([5]; male, human, po, 110 mg): 1270 L
- half-life ([5]; male, human, po, 110 mg): 25 ± 6.41 h
- Growth inhibition [6]: potently inhibited the growth
